{"data": "Assay results gathered from unrelated publications", "effect on": "enzyme activity", "action": "inhibitor", "EGFR": "Epidermal growth factor receptor (EGFR, Homo sapiens, UniProt P00533)", "DNA-3-methyladenine glycosylase": "DNA-3-methyladenine glycosylase (Homo sapiens, UniProt P29372)", "YCK2": "Serine/threonine protein kinase YCK2 (YCK2, Candida albicans, UniProt A0A1D8PKB4)", "MTOR": "Serine/threonine-protein kinase mTOR (MTOR, Homo sapiens, UniProt P42345)", "CDK6 with cyclin D3": "Cyclin-dependent kinase 6, with cyclin D3 (CDK6, Homo sapiens, UniProt Q00534)", "CA2": "Carbonic anhydrase 2 (CA2, Bos taurus, UniProt P00921)", "note": "Compare with care: the assays were run in different laboratories."}
{"Compound": "Nc1cc(N2C(=O)c3ccccc3C2=O)nc(SCC(=O)NN=Cc2ccc(Cl)cc2)n1", "target": "EGFR", "IC50": "880 nM"}
{"Compound": "Clc1ccc(Nc2ccncc2)cc1Cl", "target": "DNA-3-methyladenine glycosylase", "IC50": "> 99000 nM"}
{"Compound": "Cn1cc(-c2ccnc3ccccc23)c(-c2ccccn2)n1", "target": "YCK2", "method": "ADP detection", "IC50": "550 nM"}
{"Compound": "COc1c(Cl)cccc1Nc1c(-c2ccncc2OC[C@@H]2COCCO2)[nH]c2c1C(=O)NCC2", "target": "EGFR", "method": "TR-FRET", "IC50": "< 0.5 nM"}
{"Compound": "COc1ccc(-c2ccc3c(N4CCOC[C@@H]4C)nc(N4CCOC[C@@H]4C)nc3n2)cc1COCCOCCOCCOCCONC(=O)c1ccc(F)c(F)c1Nc1ccc(I)cc1F", "target": "MTOR", "method": "FRET", "IC50": "28 to 40 nM"}
{"Compound": "N#Cc1ccc(NC(=O)Nc2ccccc2)cc1", "target": "SRSF protein kinase 3 (SRPK3, Homo sapiens, UniProt Q9UPE1)", "method": "FRET", "IC50": "5700 nM"}
{"Compound": "CNS(=O)(=O)c1ccc(Nc2ncc3cc(Cl)c(=O)n(C4CCCC4)c3n2)c(C)c1", "target": "CDK6 with cyclin D3", "method": "radiometric", "IC50": "62 nM"}
{"Compound": "O=C(/C=C/c1ccc(F)cc1)c1nc2ccccc2n1Cc1cn([C@@H]2O[C@H](CO)[C@H](O)[C@H](O)[C@H]2O)nn1", "target": "EGFR", "IC50": "69 nM"}
{"Compound": "COc1cc(-c2[nH]c(=S)nc3nc(Nc4ccc(S(N)(=O)=O)cc4)sc23)ccc1O", "target": "CA2", "method": "absorbance", "IC50": "79.5 nM"}
{"Compound": "CNS(=O)(=O)c1ccc(Nc2ncc(C(F)(F)F)c(N3CCC[C@](C)(O)C3)n2)c(C)c1", "target": "CDK6 with cyclin D3", "method": "radiometric", "IC50": "3550 nM"}
{"Compound": "N=C(N)c1ccc(OCCCCCOc2ccc(C(=N)N)cc2)cc1", "target": "Neutrophil elastase (ELANE, Homo sapiens, UniProt P08246)", "method": "absorbance", "IC50": "> 100000 nM"}
{"Compound": "CNS(=O)(=O)c1ccc(Nc2ncc(C(F)(F)F)c([C@H]3CC[C@](C)(O)CC3)n2)c(C)c1", "target": "CDK6 with cyclin D3", "method": "radiometric", "IC50": "715 nM"}
{"Compound": "c1coc(-c2n[nH]cc2-c2ccnc3ccccc23)c1", "target": "YCK2", "method": "ADP detection", "IC50": "830 nM"}
{"Compound": "CC(=O)c1nc2ccccc2n1Cc1cn([C@@H]2OC[C@@H](O)[C@H](O)[C@H]2O)nn1", "target": "EGFR", "IC50": "132 nM"}
{"Compound": "CCCCNC(c1ccccc1)c1c(N)[nH]c(=O)[nH]c1=O (centres unmarked)", "target": "EGFR", "IC50": "988 nM"}
{"Compound": "NS(=O)(=O)c1ccc(-n2nc(C(=O)NN=Cc3ccccc3O)cc2-c2ccccc2)cc1", "target": "Serine/threonine-protein kinase B-raf (BRAF, Homo sapiens, UniProt P15056, V600E)", "IC50": "17500 nM"}
{"Compound": "COc1ccc(N2CCN(Cc3cn4c(-c5ccc(Br)cc5)nnc4s3)CC2)cc1", "target": "Ferroptosis suppressor protein 1 (AIFM2, Homo sapiens, UniProt Q9BRQ8)", "method": "absorbance", "IC50": "34 nM"}
{"Compound": "COc1ccc(-c2ccc3c(N4CCOC[C@@H]4C)nc(N4CCOC[C@@H]4C)nc3n2)cc1C(=O)NCCOCCOCCOCCONC(=O)c1ccc(F)c(F)c1Nc1ccc(I)cc1F", "target": "MTOR", "method": "FRET", "IC50": "28 to 40 nM"}
{"Compound": "c1ccc(-c2n[nH]cc2-c2ccncc2)nc1", "target": "YCK2", "method": "ADP detection", "IC50": "520 nM"}
{"Compound": "O=C1C[C@@H](c2ccc(O)cc2)Oc2cc(O)cc(O)c21", "target": "CA2", "method": "absorbance", "IC50": "68900 nM"}
{"Compound": "CNC(c1ccccc1)c1c(N)[nH]c(=O)[nH]c1=O (centres unmarked)", "target": "EGFR", "IC50": "4600 nM"}
{"Compound": "c1ccc(-c2[nH]ccc2-c2ccnc3ccccc23)nc1", "target": "YCK2", "method": "ADP detection", "IC50": "4900 nM"}
{"Compound": "Nc1cnccc1Nc1ccc(Cl)c(Cl)c1", "target": "DNA-3-methyladenine glycosylase", "IC50": "> 99000 nM"}
